Measurements collected from several papers.
Each line is one published result; the experiments were not run side by side.
SGK2: Serine/threonine-protein kinase Sgk2 (SGK2, Homo sapiens, UniProt Q9HBY8)
CDK1 with cyclin B: Cyclin-dependent kinase 1, with cyclin B (CDK1, Homo sapiens, UniProt P06493)
PSMB6: Proteasome subunit beta type-6 (PSMB6, Homo sapiens, UniProt P28072)
FAP: Prolyl endopeptidase FAP (FAP, Homo sapiens, UniProt Q12884)
BMPR2: Bone morphogenetic protein receptor type-2 (BMPR2, Homo sapiens, UniProt Q13873)

| SMILES | target | test | setting | quantity | result |
| --- | --- | --- | --- | --- | --- |
| Cn1cc(-c2cccc(N3CCc4c(sc5c4CC(C)(C)C5)C3=O)c2CO)cc(Nc2ccncn2)c1=O | SGK2 | enzyme activity, inhibitor | 1 µM | inhibition | 3% |
| C#Cc1n[nH]c2c(-c3cn([C@@H](C)c4ccccc4)c(=O)[nH]c3=O)cc(F)cc12 | CDK1 with cyclin B | enzyme activity, inhibitor | 0.1 µM | inhibition | 5.9% |
| Nc1ncc(-c2nc(N3CCOCC3)nc(N3CCOCC3)n2)c(C(F)F)n1 | SGK2 | binding, competition with immobilised ligand | 10 µM | remaining binding | 84% |
| COc1ccc(S(=O)(=O)N(CC(=O)NO)CC(C)C)cc1 | Stromelysin-2 (Homo sapiens, UniProt P09238) | enzyme activity, inhibitor | 10 µM | inhibition | 91% |
| Cc1cc(-c2nsc(=O)o2)c(S(C)(=O)=O)s1 | PSMB6 | enzyme activity, inhibitor | – | kinact/KI | 1.4 M⁻¹ s⁻¹ |
| N#C[C@@H]1CC(F)(F)CN1C(=O)CNC(=O)c1ccnc2ccccc12 | FAP | enzyme activity, inhibitor | 1 nM | inhibition | 1% |
| C#Cc1n[nH]c2c(-c3cn(C(C)c4ccccn4)c(=O)[nH]c3=O)cc(F)cc12 (stereo not drawn) | CDK1 with cyclin B | enzyme activity, inhibitor | 1 µM | inhibition | 6.8% |
| CSc1sc(C)cc1-c1nsc(=O)o1 | PSMB6 | enzyme activity, inhibitor | – | kinact/KI | 0.03 M⁻¹ s⁻¹ |
| CCOC(=O)c1ccc(OC(=O)CCCCCNC(=N)N)cc1 | FAP | enzyme activity, inhibitor | 10 µM | inhibition | 29% |
| Cc1nn(C)cc1-c1nc2c(N3CCN(Cc4ccc(Cl)cc4)CC3)c(Cl)cnc2[nH]1 | BMPR2 | binding, competition with immobilised ligand | 1 µM | remaining binding | 100% |
| Cn1cc(-c2cc(F)cc(N3CCn4c(cc5c4CCCC5)C3=O)c2CO)cc(Nc2ccc(N3CCN(C4COC4)CC3)cn2)c1=O | 5'-AMP-activated protein kinase catalytic subunit alpha-2 (PRKAA2, Homo sapiens, UniProt P54646) | enzyme activity, inhibitor | 0.1 µM | inhibition | 14% |
| N=C(N)c1ccc2cc(OC(=O)c3ccc(N=C(N)N)cc3)ccc2c1 | FAP | enzyme activity, inhibitor | 10 µM | inhibition | 25% |
| COc1ncccc1-c1cnn2ccc(N3CCN(C(=O)OC(C)C)CC3)nc12 | BMPR2 | binding, competition with immobilised ligand | 1 µM | remaining binding | 72% |
| Oc1cc(Br)cc(Br)c1Oc1ccc(Br)cc1Br | Sulfotransferase 1E1 (SULT1E1, Homo sapiens, UniProt P49888) | enzyme activity, substrate | – | Km | 63.2 µM |
| CN(C)C(=O)COC(=O)Cc1ccc(OC(=O)c2ccc(NC(=N)N)cc2)cc1 | Dipeptidyl peptidase 4 (DPP4, Homo sapiens, UniProt P27487) | enzyme activity, inhibitor | 10 µM | inhibition | 17% |
